Test results from ChEMBL document CHEMBL1142894, “Preparation of 5-aryl-3-alkylthio-l,2,4-triazoles and corresponding sulfones with antiinflammatory-analgesic activity” (Bioorg Med Chem, 2007).
Activity calls are given as the source filed them. The calls are words filed in the database; no cut-off is given here.

Experiments:
[1] = tested on: Mus musculus; assay: Antiinflammatory activity against carrageenan-induced paw edema in Swiss albino mouse assessed as swelling thickness at 100 mg/kg, po after 90 mins; assay type: functional
Summary of the method: (§1)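 Oral dosing in 0.5% CMC; vehicle to controls. Then carrageenan (0.5 mg/25 ll, freshly suspended in 154 mM saline) injected into the right hind paw subplantar tissue; saline into the left paw. Right-left footpad thickness difference measured by dial gauge calliper every 90 min over 6 h. Inhibition % is relative to vehicle control. n = 6; mean ± SEM.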

[2] = tested on: Mus musculus; assay: Antiinflammatory activity against carrageenan-induced paw edema in Swiss albino mouse assessed as swelling thickness at 100 mg/kg, po after 180 mins; assay type: functional; summary of the method: as §1
[3] = tested on: Mus musculus; assay: Antiinflammatory activity against carrageenan-induced paw edema in Swiss albino mouse assessed as swelling thickness at 100 mg/kg, po after 270 mins; assay type: functional; summary of the method: as §1
[4] = tested on: Mus musculus; assay: Antiinflammatory activity against carrageenan-induced paw edema in Swiss albino mouse assessed as swelling thickness at 100 mg/kg, po after 360 mins; assay type: functional; summary of the method: as §1
[5] = tested on: Mus musculus; assay: Inhibition of carrageenan-induced paw edema in Swiss albino mouse at 100 mg/kg, po after 90 mins relative to control; assay type: functional; conditions: 1.5 h; summary of the method: as §1
[6] = tested on: Mus musculus; assay: Inhibition of carrageenan-induced paw edema in Swiss albino mouse at 100 mg/kg, po after 180 mins relative to control; assay type: functional; conditions: 3 h; summary of the method: as §1
[7] = tested on: Mus musculus; assay: Inhibition of carrageenan-induced paw edema in Swiss albino mouse at 100 mg/kg, po after 270 mins relative to control; assay type: functional; conditions: 4.5 h; summary of the method: as §1
[8] = tested on: Mus musculus; assay: Inhibition of carrageenan-induced paw edema in Swiss albino mouse at 100 mg/kg, po after 360 mins relative to control; assay type: functional; conditions: 6 h; summary of the method: as §1
[9] = tested on: Mus musculus; assay: Analgesic activity against p-benzoquinone-induced abdominal constriction in Swiss albino mouse assessed as number of writhings at 25 mg/kg, po; assay type: functional, Abdomen
Summary of the method: (§2)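 Test samples given orally in 0.5% CMC; vehicle to controls. 60 min later, 2.5% (v/v) p-benzoquinone in distilled water, 0.1 ml/10 g, given i.p. Mice housed singly; writhes counted for 15 min starting 5 min after injection. Activity is % change from vehicle controls. n = 6; mean ± SEM.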

[10] = tested on: Mus musculus; assay: Analgesic activity against p-benzoquinone-induced abdominal constriction in Swiss albino mouse assessed as number of writhings at 50 mg/kg, po; assay type: functional, Abdomen; summary of the method: as §2
[11] = tested on: Mus musculus; assay: Analgesic activity against p-benzoquinone-induced abdominal constriction in Swiss albino mouse assessed as number of writhings at 100 mg/kg, po; assay type: functional, Abdomen; summary of the method: as §2
[12] = tested on: Mus musculus; assay: Analgesic activity against p-benzoquinone-induced abdominal constriction in Swiss albino mouse assessed as number of writhings at 200 mg/kg, po; assay type: functional, Abdomen; summary of the method: as §2
[13] = tested on: Mus musculus; assay: Inhibition of p-benzoquinone-induced writhing in Swiss albino mouse at 25 mg/kg, po relative to control; assay type: functional
Summary of the method: (§3)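 Mice, n = 6 per group, dosed orally with a suspension in 0.5% sodium CMC. 60 min later, 0.1 ml/10 g of 2.5% […] p-benzoquinone in distilled water given ip. Abdominal writhes counted per animal for 15 min, starting 5 min after injection. Expressed as % change in mean writhing count versus vehicle controls.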

[14] = tested on: Mus musculus; assay: Inhibition of p-benzoquinone-induced writhing in Swiss albino mouse at 50 mg/kg, po relative to control; assay type: functional; summary of the method: as §3
[15] = tested on: Mus musculus; assay: Inhibition of p-benzoquinone-induced writhing in Swiss albino mouse at 100 mg/kg, po relative to control; assay type: functional; summary of the method: as §3
[16] = tested on: Mus musculus; assay: Inhibition of p-benzoquinone-induced writhing in Swiss albino mouse at 200 mg/kg, po relative to control; assay type: functional; summary of the method: as §3
[17] = tested on: Mus musculus; assay: Gastric-ulcerogenic effect in Swiss albino mouse assessed as lesions at 25 mg/kg, po; assay type: functional, organism-based; design: dose 25 mg/kg
Summary of the method: (§4)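 Mice killed under deep ether anesthesia 3 h after the writhing test; the oral dose in 0.5% CMC was the one used in that test. Stomachs removed, opened along the great curvature and examined under a dissecting microscope for lesions or bleeding. Reported as ratio of ulceration; n = 6.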

[18] = tested on: Mus musculus; assay: Gastric-ulcerogenic effect in Swiss albino mouse assessed as lesions at 50 mg/kg, po; assay type: functional, organism-based; design: dose 50 mg/kg; summary of the method: as §4
[19] = tested on: Mus musculus; assay: Gastric-ulcerogenic effect in Swiss albino mouse assessed as lesions at 100 mg/kg, po; assay type: functional, organism-based; design: dose 100 mg/kg; summary of the method: as §4
[20] = tested on: Mus musculus; assay: Antiinflammatory activity against carrageenan-induced paw edema in Swiss albino mouse assessed as swelling thickness at 25 mg/kg, po after 90 mins; assay type: functional; summary of the method: as §1
[21] = tested on: Mus musculus; assay: Antiinflammatory activity against carrageenan-induced paw edema in Swiss albino mouse assessed as swelling thickness at 25 mg/kg, po after 180 mins; assay type: functional; summary of the method: as §1
[22] = tested on: Mus musculus; assay: Antiinflammatory activity against carrageenan-induced paw edema in Swiss albino mouse assessed as swelling thickness at 25 mg/kg, po after 270 mins; assay type: functional; summary of the method: as §1
[23] = tested on: Mus musculus; assay: Antiinflammatory activity against carrageenan-induced paw edema in Swiss albino mouse assessed as swelling thickness at 25 mg/kg, po after 360 mins; assay type: functional; summary of the method: as §1
[24] = tested on: Mus musculus; assay: Antiinflammatory activity against carrageenan-induced paw edema in Swiss albino mouse assessed as swelling thickness at 50 mg/kg, po after 180 mins; assay type: functional; summary of the method: as §1
[25] = tested on: Mus musculus; assay: Antiinflammatory activity against carrageenan-induced paw edema in Swiss albino mouse assessed as swelling thickness at 50 mg/kg, po after 270 mins; assay type: functional; summary of the method: as §1
[26] = tested on: Mus musculus; assay: Antiinflammatory activity against carrageenan-induced paw edema in Swiss albino mouse assessed as swelling thickness at 50 mg/kg, po after 360 mins; assay type: functional; summary of the method: as §1
[27] = tested on: Mus musculus; assay: Antiinflammatory activity against carrageenan-induced paw edema in Swiss albino mouse assessed as swelling thickness at 200 mg/kg, po after 90 mins; assay type: functional; summary of the method: as §1
[28] = tested on: Mus musculus; assay: Antiinflammatory activity against carrageenan-induced paw edema in Swiss albino mouse assessed as swelling thickness at 200 mg/kg, po after 180 mins; assay type: functional; summary of the method: as §1
[29] = tested on: Mus musculus; assay: Antiinflammatory activity against carrageenan-induced paw edema in Swiss albino mouse assessed as swelling thickness at 200 mg/kg, po after 270 mins; assay type: functional; summary of the method: as §1
[30] = tested on: Mus musculus; assay: Antiinflammatory activity against carrageenan-induced paw edema in Swiss albino mouse assessed as swelling thickness at 200 mg/kg, po after 360 mins; assay type: functional; summary of the method: as §1
[31] = tested on: Mus musculus; assay: Inhibition of carrageenan-induced paw edema in Swiss albino mouse at 50 mg/kg, po after 90 mins relative to control; assay type: functional; conditions: 1.5 h
Summary of the method: (§5)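 Mice, n = 6 per group. Test agent given orally as a suspension in 0.5% sodium CMC in distilled water; controls received vehicle only. Afterwards, 0.5 mg/25 ll carrageenan in saline (154 mM NaCl) injected subplantar into the right hind paw, saline into the left. Right-minus-left footpad thickness measured by dial gauge caliper every 90 min for 6 h. Inhibition is relative to vehicle-control group means.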

[32] = tested on: Mus musculus; assay: Inhibition of carrageenan-induced paw edema in Swiss albino mouse at 50 mg/kg, po after 180 mins relative to control; assay type: functional; conditions: 3 h; summary of the method: as §1
[33] = tested on: Mus musculus; assay: Inhibition of carrageenan-induced paw edema in Swiss albino mouse at 50 mg/kg, po after 270 mins relative to control; assay type: functional; conditions: 4.5 h; summary of the method: as §5
[34] = tested on: Mus musculus; assay: Inhibition of carrageenan-induced paw edema in Swiss albino mouse at 50 mg/kg, po after 360 mins relative to control; assay type: functional; conditions: 6 h; summary of the method: as §5
[35] = tested on: Mus musculus; assay: Acute toxicity in Swiss albino mouse assessed as lethal effect at 25 mg/kg/day, po after 72 hrs; assay type: organism-based; design: route oral; conditions: in vivo
Summary of the method: (§6)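 Oral single dose suspended in 0.5% carboxymethylcellulose, given after a 24 h fast; food and water returned 1 h after dosing. Vehicle-only controls. Mice observed at 1 h, then once daily for 72 h, for toxic signs and mortality.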

[36] = tested on: Mus musculus; assay: Acute toxicity in Swiss albino mouse assessed as lethal effect at 50 mg/kg/day, po after 72 hrs; assay type: organism-based; design: route oral; conditions: in vivo; summary of the method: as §6
[37] = tested on: Mus musculus; assay: Acute toxicity in Swiss albino mouse assessed as lethal effect at 100 mg/kg/day, po after 72 hrs; assay type: organism-based; design: route oral; conditions: in vivo; summary of the method: as §6
[38] = tested on: Mus musculus; assay: Acute toxicity in Swiss albino mouse assessed as lethal effect at 200 mg/kg/day, po after 72 hrs; assay type: organism-based; design: route oral; conditions: in vivo; summary of the method: as §6
[39] = tested on: Mus musculus; assay: Antiinflammatory activity against carrageenan-induced paw edema in Swiss albino mouse assessed as swelling thickness at 50 mg/kg, po after 90 mins; assay type: functional; summary of the method: as §1

## CCS(=O)(=O)c1nc(-c2ccc(Br)cc2)n[nH]1
[1]
  Activity: 32.1 10^-2mm
[2]
  Activity: 38.3 10^-2mm
[3]
  Activity: 45.7 10^-2mm
[4]
  Activity: 49.9 10^-2mm
[5]
  inhibition in vivo at 100 mg/kg: 28.3%
[6]
  inhibition in vivo at 100 mg/kg: 25.6%
[7]
  inhibition in vivo at 100 mg/kg: 22.3%
[8]
  inhibition in vivo at 100 mg/kg: 27.5%
[9]
  Activity: 40.9
[10]
  Activity: 35.9
[11]
  Activity: 35.2
[12]
  Activity: 50.6
[13]
  inhibition in vivo at 25 mg/kg: 20.4%
[14]
  inhibition in vivo at 50 mg/kg: 30.2%
[15]
  inhibition in vivo at 100 mg/kg: 25.6%
[16]
  inhibition in vivo at 200 mg/kg: 1.6%
[17]
  Activity: Active
[18]
  Activity: Active
[19]
  Activity: Active
[20]
  Activity: 54.6 10^-2mm
[21]
  Activity: 62.8 10^-2mm
[22]
  Activity: 67.8 10^-2mm
[23]
  Activity: 75.1 10^-2mm
[24]
  Activity: 43.5 10^-2mm
[25]
  Activity: 49.1 10^-2mm
[26]
  Activity: 50.4 10^-2mm
[27]
  Activity: 57.4 10^-2mm
[28]
  Activity: 61.5 10^-2mm
[29]
  Activity: 68.5 10^-2mm
[30]
  Activity: 76.2 10^-2mm
[31]
  inhibition in vivo at 50 mg/kg: 35.2%
[32]
  inhibition in vivo at 50 mg/kg: 26.8%
[33]
  inhibition in vivo at 50 mg/kg: 24.2%
[34]
  inhibition in vivo at 50 mg/kg: 30%
[35]
  Activity: Non-toxic
[36]
  Activity: Non-toxic
[37]
  Activity: Non-toxic
[38]
  Activity: Non-toxic
[39]
  Activity: 40.4 10^-2mm
